Test results taken from ChEMBL document CHEMBL1129573, “Structure-activity relationships in a series of substituted indolocarbazoles: topoisomerase I and protein kinase C inhibition and antitumoral and antimicrobial properties” (J Med Chem, 1996).
Converted amounts (≈) assume the structure as drawn. “And” between values parts separate entries of the source, which are not always exact repeats. Equal values may be shown once.

Assays:
Bacillus cereus = test: Antimicrobial activity on Bacillus cereus; type: functional
B16 [1] = test: Antiproliferative activity against B16 mouse melanoma cells; type: functional, cell-based
In short: (§1)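 B16 mouse melanoma cells (EMEM, 10% FCS, 37 °C, 5% CO2) plated at 200 cells/dish, adhered 20 h, then exposed 24 h to increasing drug concentrations. Drug medium removed, PBS wash, 12 days regrowth in fresh medium.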

[2] = test system: DNA topoisomerase II (Bos taurus); test: Inhibitory activity towards Topoisomerase 2 from calf thymus
[3] = test system: DNA topoisomerase I (Bos taurus); test: Inhibitory activity towards Topoisomerase 1 from calf thymus.
[4] = target: Protein kinase C alpha type (Homo sapiens, UniProt P17252); test: Inhibition of Protein Kinase C(PKC)
In short: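 Procedure a: PKC (0.5 μg/mL) with histone IIIs (2.4 mg/mL), 10 μM ATP plus [γ32P]ATP, 10 mM MgCl2, 0.1 mM CaCl2, phosphatidylserine and diacylglycerol (10 mg/mL each), 50 mM Tris pH 7.5, at 30 °C for 12 min. TCA precipitation, histone-bound 32P counted by scintillation; triplicate.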

P388 = test: Antiproliferative activity against P388 Murine Leukemia cells; type: functional, cell-based; settings: Mus musculus
[5] = Inhibition of Protein Kinase A (PKA).
In short: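 PKA (1 μg/mL) phosphorylating histone IIa (1 mg/mL) with 10 μM ATP plus [γ32P]ATP, 5 mM MgCl2, 50 mM Tris pH 7.0, at 30 °C for 12 min. Stopped with 12% TCA with BSA carrier, reprecipitated. 32P incorporated into histone counted by scintillation; triplicate.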

Mus musculus [6] = test: Antitumor activity against mice with P388 leukemia cell was assessed from the ratio of median survival time of treated animals (T) to controls animals, at 16 mg/Kg; type: functional
In short: (§2)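 Male B6D2F1 mice injected intraperitoneally with 1×10^6 P388 leukemia cells on day 0 (line kept by weekly intraperitoneal passage in male DBA/2 mice). Drug given intraperitoneally on days 1, 5 and 9. Controls received DMSO–olive oil solvent. Six mice per treated group, 12 controls. Median survival time compared with controls, reported as oncostatic index T/C × 100.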

Mus musculus [7] = test: Antitumor activity against mice with B16 melanoma was assessed from the ratio of median survival time of treated animals (T) to controls animals, at 16 mg/Kg; type: functional
In short: (§3)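 Male B6D2F1 mice given 0.5 × 10⁶ B16 melanoma cells subcutaneously on the dorsum on day 0 (cells maintained in MEM culture). Drug given intraperitoneally on days 1, 5 and 9. Controls received DMSO–olive oil solvent. Six mice per treated group, 12 controls. Median survival time compared with controls, reported as oncostatic index T/C × 100.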

Mus musculus [8] = test: In vivo efficacy study on mice with P388 Leukemia Cells determined after administration of 16 mg/kg/day dosage; type: functional; in short: as §2
Mus musculus [9] = test: Antitumor activity against mice with B16 melanoma was assessed from the ratio of median survival time of treated animals (T) to controls animals, at 2 mg/Kg; type: functional; in short: as §3
Mus musculus [10] = test: In vivo efficacy study on mice with B16 Melanoma cells determined after administration of 2 mg/kg/day dosage; type: functional, Melanoma cell; in short: as §3
Mus musculus [11] = test: In vivo efficacy study on mice with P388 Leukemia Cells determined after administration of 64 mg/kg/day dosage; type: functional; in short: as §2
Mus musculus [12] = test: In vivo efficacy study on mice with B16 Melanoma cells determined after administration of 16 mg/kg/day dosage; type: functional, Melanoma cell; in short: as §3
Mus musculus [13] = test: Antitumor activity against mice with P388 leukemia cell was assessed from the ratio of median survival time of treated animals (T) to controls animals, at 64 mg/Kg; type: functional; in short: as §2
Mus musculus [14] = test: In vivo efficacy study on mice with P388 Leukemia Cells determined after administration of 2 mg/kg/day dosage; type: functional; in short: as §2
Mus musculus [15] = test: Antitumor activity against mice with P388 leukemia cell was assessed from the ratio of median survival time of treated animals (T) to controls animals, at 2 mg/Kg; type: functional; in short: as §2
Mus musculus [16] = test: Antitumor activity against mice with B16 melanoma was assessed from the ratio of median survival time of treated animals (T) to controls animals, at 64 mg/Kg; type: functional; in short: as §3
Mus musculus [17] = test: In vivo efficacy study on mice with B16 Melanoma cells determined after administration of 64 mg/kg/day dosage; type: functional, Melanoma cell; in short: as §3
Mus musculus [18] = test: In vivo efficacy study on mice with B16 Melanoma Cells determined after administration of 64 mg/kg/day dosage; type: functional; in short: as §3
B16 [19] = test: Compound was evaluated for antiproliferative activity against B16 mouse melanoma cells *= Partially precipitated in DMSO; type: functional, cell-based; in short: as §1

Row | Compound | MIC (Bacillus cereus) | IC50 (B16 [1]) | MIC [2] | MIC [3] | IC50 [4] | IC50 (P388) | IC50 [5] | also measured
1 | O=CNN1C(=O)c2c(c3c4ccccc4[nH]c3c3[nH]c4ccccc4c23)C1=O | 50 µg/mL (≈ 136 µM) | > 100 µM | > 10 µg/mL | 1 µg/mL (≈ 2.71 µM) | > 100 µM | 3.5 µM | – | –
2 | O=C1NC(=O)c2c1c1c3cccc(Cl)c3[nH]c1c1[nH]c3c(Cl)cccc3c21 | > 50 µg/mL | 24 µM | – | – | > 100 µM | > 10 µM | > 100 µM | –
3 | O=C1NCc2c1c1c3cccc(Cl)c3[nH]c1c1[nH]c3c(Cl)cccc3c21 | 6.25 µg/mL (≈ 16.4 µM) | – | > 10 µg/mL | > 10 µg/mL | > 100 µM | 3.5 µM | > 100 µM | –
4 | O=C1c2c(c3c4ccccc4[nH]c3c3[nH]c4ccccc4c23)C(=O)N1CCO | > 50 µg/mL | > 150 µM | > 10 µg/mL | > 10 µg/mL | > 100 µM | 7 µM | – | –
5 | O=C1NCc2c1c1c3ccccc3[nH]c1c1[nH]c3ccccc3c21 [STAUROSPORINONE] | > 50 µg/mL | 4.8 µM | – | – | – | 4 µM | 25.7 µM | T/C x100 (Mus musculus [6]): 100; T/C x100 (Mus musculus [7]): 122; Mean survival in days (Mus musculus [8]): 11; T/C x100 (Mus musculus [9]): 94; Mean survival in days (Mus musculus [10]): 23; Mean survival in days (Mus musculus [11]): 11.5; Mean survival in days (Mus musculus [12]): 30; T/C x100 (Mus musculus [13]): 104; Mean survival in days (Mus musculus [14]): 11; T/C x100 (Mus musculus [15]): 100; T/C x100 (Mus musculus [16]): 106; Mean survival in days (Mus musculus [17]): 26
6 | O=C1NC(O)c2c1c1c3ccccc3[nH]c1c1[nH]c3ccccc3c21 (configuration not stated) | 6.25 µg/mL (≈ 19.1 µM) | – | – | – | – | 0.3 µM | 34 µM | –
7 | O=C1c2c(c3c4ccccc4[nH]c3c3[nH]c4ccccc4c23)C(=O)N1O | > 50 µg/mL | 4.6 µM | > 10 µg/mL | > 10 µg/mL | 79.2 µM | > 10 µM | 41.5 µM | T/C x100 (Mus musculus [6]): 100; T/C x100 (Mus musculus [7]): 128; Mean survival in days (Mus musculus [8]): 11; Mean survival in days (Mus musculus [18]): 27.5; T/C x100 (Mus musculus [9]): 112; Mean survival in days (Mus musculus [10]): 27.5; Mean survival in days (Mus musculus [11]): 11; Mean survival in days (Mus musculus [12]): 31.5; T/C x100 (Mus musculus [13]): 100; Mean survival in days (Mus musculus [14]): 11.5; T/C x100 (Mus musculus [15]): 104; T/C x100 (Mus musculus [16]): 112
8 | CO[C@H]1[C@H](O)[C@@H](O)[C@H](n2c3c(Cl)cccc3c3c4c(c5c6cccc(Cl)c6[nH]c5c32)C(=O)NC4=O)O[C@@H]1CO [REBECCAMYCIN] | 6.25 µg/mL (≈ 11 µM) | 0.48 µM | – | – | – | 0.3 µM | > 100 µM | T/C x100 (Mus musculus [6]): 150; T/C x100 (Mus musculus [7]): 112; Mean survival in days (Mus musculus [8]): 16.5; T/C x100 (Mus musculus [9]): 124; Mean survival in days (Mus musculus [10]): 30.5; Mean survival in days (Mus musculus [11]): 18; Mean survival in days (Mus musculus [12]): 27.5 and 26; T/C x100 (Mus musculus [13]): 164; Mean survival in days (Mus musculus [14]): 15; T/C x100 (Mus musculus [15]): 136; T/C x100 (Mus musculus [16]): 106
9 | NN1C(=O)c2c(c3c4cccc(Cl)c4[nH]c3c3[nH]c4c(Cl)cccc4c23)C1=O | – | 17 µM | > 10 µg/mL | > 10 µg/mL | > 100 µM | > 10 µM | – | –
10 | COC1C(CO)OC(n2c3c(Cl)cccc3c3c4c(c5c6cccc(Cl)c6[nH]c5c32)CNC4=O)C(O)C1O (configuration not stated) | 3.1 µg/mL (≈ 5.57 µM) | > 125 µM | > 10 µg/mL | 1 µg/mL (≈ 1.8 µM) | 28.8 µM | 3 µM | > 100 µM | –
11 | O=CNN1C(=O)c2c(c3c4cccc(Cl)c4[nH]c3c3[nH]c4c(Cl)cccc4c23)C1=O | > 50 µg/mL | – | – | – | > 100 µM | > 10 µM | – | –
12 | O=C1NC(O)c2c1c1c3cccc(Cl)c3[nH]c1c1[nH]c3c(Cl)cccc3c21 (configuration not stated) | > 50 µg/mL | 8.4 µM | > 10 µg/mL | > 10 µg/mL | > 100 µM | 9 µM | > 100 µM | –
13 | O=C1NC(=O)c2c1c1c3ccccc3[nH]c1c1[nH]c3ccccc3c21 [STAUROSPORINE AGLYCON] | > 50 µg/mL | > 100 µM | – | – | – | 4 µM | 60 µM | –
14 | NNC(=O)NN1C(=O)c2c(c3c4ccccc4[nH]c3c3[nH]c4ccccc4c23)C1=O | 50 µg/mL (≈ 126 µM) | – | – | – | 78 µM | > 10 µM | – | IC50 (B16 [19]): 75 µM

More lines, main results first:

Row | MIC (Bacillus cereus) | IC50 (B16 [1]) | MIC [2] | MIC [3] | IC50 [4] | IC50 (P388) | IC50 [5] | Compound | also measured
15 | 0.8 µg/mL (≈ 1.37 µM) | 0.3 µM | > 10 µg/mL | 0.1 µg/mL (≈ 0.171 µM) | > 100 µM | 0.1 µM | – | COC1C(CO)OC(n2c3c(Cl)cccc3c3c4c(c5c6cccc(Cl)c6[nH]c5c32)C(=O)N(N)C4=O)C(O)C1O (configuration not stated) | –
16 | 3.1 µg/mL (≈ 5.05 µM) | – | > 10 µg/mL | 1 µg/mL (≈ 1.63 µM) | > 100 µM | 0.3 µM | – | COC1C(CO)OC(n2c3c(Cl)cccc3c3c4c(c5c6cccc(Cl)c6[nH]c5c32)C(=O)N(NC=O)C4=O)C(O)C1O (configuration not stated) | –
17 | 3.1 µg/mL (≈ 5.29 µM) | 0.7 µM | > 10 µg/mL | 0.3 µg/mL (≈ 0.512 µM) | 68 µM | 0.5 µM | – | COC1C(CO)OC(n2c3c(Cl)cccc3c3c4c(c5c6cccc(Cl)c6[nH]c5c32)C(=O)N(O)C4=O)C(O)C1O (configuration not stated) | –
18 | > 50 µg/mL | > 250 µM | – | – | 43.5 µM | > 10 µM | 44.6 µM | NN1C(=O)c2c(c3c4ccccc4[nH]c3c3[nH]c4ccccc4c23)C1=O | –
19 | 12.5 µg/mL (≈ 25.6 µM) | – | > 10 µg/mL | 0.01 µg/mL (≈ 0.0205 µM) | 3.7 µM | 3 µM | – | COC1C(CO)OC(n2c3ccccc3c3c4c(c5c6ccccc6[nH]c5c32)CNC4=O)C(O)C1O (configuration not stated) | –
20 | 25 µg/mL (≈ 45.9 µM) | – | > 10 µg/mL | 0.1 µg/mL (≈ 0.184 µM) | > 100 µM | 0.3 µM | – | COC1C(CO)OC(n2c3ccccc3c3c4c(c5c6ccccc6[nH]c5c32)C(=O)N(NC=O)C4=O)C(O)C1O (configuration not stated) | –
21 | 50 µg/mL (≈ 96.8 µM) | 4.1 µM | > 10 µg/mL | 0.1 µg/mL (≈ 0.194 µM) | > 100 µM | 0.3 µM | – | COC1C(CO)OC(n2c3ccccc3c3c4c(c5c6ccccc6[nH]c5c32)C(=O)N(N)C4=O)C(O)C1O (configuration not stated) | –
22 | 25 µg/mL (≈ 48.3 µM) | 5.8 µM | > 10 µg/mL | 0.1 µg/mL (≈ 0.193 µM) | 40 µM | 3 µM | – | COC1C(CO)OC(n2c3ccccc3c3c4c(c5c6ccccc6[nH]c5c32)C(=O)N(O)C4=O)C(O)C1O (configuration not stated) | –
23 | > 50 µg/mL | 17.5 µM | > 10 µg/mL | 1 µg/mL (≈ 1.99 µM) | > 100 µM | 3.5 µM | > 100 µM | CO[C@H]1[C@H](O)[C@@H](O)[C@H](n2c3ccccc3c3c4c(c5c6ccccc6[nH]c5c32)C(=O)NC4=O)O[C@@H]1CO | –
